ChEMBL document CHEMBL4014311, “Discovery of a Hepatitis C Virus NS5B Replicase Palm Site Allosteric Inhibitor (BMS-929075) Advanced to Phase 1 Clinical Studies” (J Med Chem, 2017)
Calls of active or inactive are those of the source. No cut-off for these calls is given here.

Key:
[1] = Aqueous solubility of compound; format: physicochemical; settings: buffer
[2] = Cmax in Sprague-Dawley rat at 6 mg/kg, po administered via gavage using docusate sodium/methocel/water formulation by LC/MS/MS analysis; format: ADME, organism-based; parameters: dose 6 mg/kg, route oral; settings: in vivo
Outline: (§1)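 Rats were fasted overnight and gavaged with a suspension of spray-dried dispersion (10% w/w drug loading in 0.02:0.5:99.48 docusate/methocel/water), n = 3 per group. Serial EDTA plasma was taken predose to 24 h and assayed by LC/MS/MS. Analysis was noncompartmental: Cmax observed, AUC by linear/log trapezoids, F from dose-normalized PO versus IV AUC.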

Hepatitis C virus [3] = assay: Antiviral activity against HCV genotype 6a infected in human HuH7 cells after 3 days by luciferase reporter assay; format: functional, cell-based, Hepacivirus hominis; settings: Huh-7, 72 h
[4] = Lipophilicity, log D of the compound by shake flask method; format: physicochemical; settings: octanol/water
[5] = AUC in Sprague-Dawley rat at 6 mg/kg, po administered via gavage using docusate sodium/methocel/water formulation by LC/MS/MS analysis; format: ADME, organism-based; settings: in vivo; outline: as §1
Hepatitis C virus [6] = assay: Ratio of EC50 for HCV genotype 1a infected in human HuH7 cells in presence of 40% human serum to EC50 for HCV genotype 1a infected in human HuH7 cells; format: functional, Hepacivirus hominis, subtype 1a
Hepatitis C virus [7] = assay: Antiviral activity against HCV genotype 1b infected in human HuH7 cells at >= 10 times antiviral EC50 after 3 days by luciferase reporter assay; format: functional, cell-based; settings: Hepacivirus hominis
[8] = Cmax in Sprague-Dawley rat at 6 mg/kg, po administered via gavage by LC/MS/MS analysis; format: ADME, organism-based; parameters: dose 6 mg/kg, route oral; settings: in vivo
Outline: (§2)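 Rats were fasted overnight with free access to water, then dosed by gastric gavage with an […] solution in 90:10 PEG-400/ethanol (v/v), n = 3 per group. EDTA plasma was sampled predose and at 15, 30, 45, 60 min and 2, 4, 6, 8, 24 h, then assayed by LC/MS/MS. Parameters come from noncompartmental analysis: Cmax observed directly, AUC by linear/log trapezoidal summation, F as dose-normalized PO/IV AUC ratio.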

[9] = Tmax in Sprague-Dawley rat at 6 mg/kg, po administered via gavage by LC/MS/MS analysis; format: ADME, organism-based; settings: in vivo
Outline: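 Rats fasted overnight, then dosed by gavage at 6 mg/kg in 90:10 PEG-400/ethanol (v/v). Plasma sampled serially from cannula into EDTA tubes predose and at 15, 30, 45, 60 min and 2, 4, 6, 8, 24 h; n = 3. Livers removed at 6 h (satellite animals) and 24 h, homogenized in 80% acetonitrile/HBSS, assayed by LC/MS/MS. Tmax taken directly from observed data.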

[10] = Effective permeability across apical to basolateral side in human Caco2 cells; format: ADME, cell-based; settings: Caco-2, read-out: Peff
[11] = Cytotoxicity against primary human hepatocytes; format: cell-based, Hepatocyte
[12] = Half life in dog liver microsomes; format: ADME, Canis lupus familiaris, microsome
Homo sapiens [13] = assay: Toxicity in human up to 400 mg, po administered as single dose; settings: in vivo
[14] = Protein binding in dog serum; format: ADME, cell-free, Canis lupus familiaris; settings: read-out: PB (converted)
[15] = Half life in monkey liver microsomes; format: ADME, Macaca mulatta, microsome; settings: rhesus monkey
Hepatitis C virus [16] = assay: Ratio of EC50 for HCV genotype 1b infected in human HuH7 cells in presence of 40% human serum to EC50 for HCV genotype-1b infected in human HuH7 cells; format: functional, Hepacivirus hominis
[17] = Lipophilicity, log D of the compound at pH 6.5 by shake flask method; format: physicochemical; settings: buffer
[18] = Inhibition of HCV genotype 1b NS5B replicase C316N mutant infected in human HuH7 cells assessed as reduction of viral replication after 3 days by luciferase reporter assay; format: cell-based, Hepatitis C virus subtype 1b; settings: Hepatitis C virus, Huh-7, 72 h
Homo sapiens [19] = assay: Toxicity in human up to 400 mg/day, po for 14 days; settings: in vivo, 336 h
[20] = Ratio of plasma concentration in human at 25 mg/day administered as single dose to EC50 for HCV genotype 1b NS5B C316N mutant infected in human HuH7 cells
Outline: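 Randomized, double-blind, placebo-controlled Phase I single ascending dose study in healthy volunteers. Single oral dose of an amorphous solid dispersion formulation with 30% drug loading, at doses up to 400 mg. Human plasma exposure was measured and set against the replicon EC50.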

[21] = Clearance in Sprague-Dawley rat at 2 mg/kg, iv by LC/MS/MS analysis; format: ADME, organism-based; settings: in vivo
Outline: (§3)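 A 10 min constant-rate jugular vein infusion was given in 90:10 PEG-400/ethanol (v/v), n = 3 rats. Plasma was sampled predose and at 10, 15, 30, 45, 60 min and 2, 4, 6, 8, 24 h, then assayed by LC/MS/MS. Clearance and apparent terminal t1/2 were estimated by noncompartmental analysis.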

Hepatitis C virus [22] = assay: Antiviral activity against HCV genotype 2b infected in human HuH7 cells after 3 days by luciferase reporter assay; format: functional, cell-based, Hepacivirus hominis; settings: Huh-7, 72 h
[23] = Ratio of plasma concentration in human at 25 mg up to 14 days to EC50 for HCV genotype 1b NS5B C316N mutant infected in human HuH7 cells
Outline: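 Randomized, double-blind, placebo-controlled Phase I multiple ascending dose study in healthy volunteers. Oral amorphous solid dispersion formulation, 30% drug loading, given daily for 14 days at doses up to 400 mg/day. Human plasma exposure was measured and set against the replicon EC50.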

[24] = Half life in human liver microsomes; format: ADME, microsome
[25] = Oral bioavailability in Sprague-Dawley rat at 6 mg/kg by LC/MS/MS analysis; format: ADME, organism-based; settings: in vivo; outline: as §2
Cytochrome P450 3A4 = Cytochrome P450 3A4 (Homo sapiens, UniProt P08684); assay: Inhibition of microsomal CYP3A4 (unknown origin); format: ADME
Hepatitis C virus [26] = assay: Antiviral activity against HCV genotype 1a infected in human HuH7 cells after 3 days by luciferase reporter assay; format: functional, cell-based, Hepacivirus hominis, subtype 1a; settings: Hepatitis C virus, subtype 1a, Huh-7, 72 h; read-out: EC50
[27] = Tmax in Sprague-Dawley rat at 6 mg/kg, po administered via gavage using docusate sodium/methocel/water formulation by LC/MS/MS analysis; format: ADME, organism-based; settings: in vivo
Outline: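 Fasted rats gavaged at 6 mg/kg with a spray-dried dispersion suspension (10% w/w drug loading in 0.02:0.5:99.48 docusate/methocel/water). Serial plasma samples predose and at 15, 30, 45, 60 min and 2, 4, 6, 8, 24 h; n = 3. Plasma analyzed by LC/MS/MS. Tmax read directly from observed concentrations.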

[28] = Half life in Sprague-Dawley rat at 2 mg/kg,iv by LC/MS/MS analysis; format: ADME, organism-based; settings: Sprague-Dawley, in vivo; outline: as §3
Hepatitis C virus [29] = assay: Antiviral activity against HCV genotype 2a infected in human HuH7 cells after 3 days by luciferase reporter assay; format: functional, cell-based, Hepacivirus hominis; settings: Huh-7, 72 h
Hepatitis C virus [30] = assay: Antiviral activity against HCV genotype 1b infected in human HuH7 cells co-treated with daclatasvir/asunaprevir after 3 days by luciferase reporter assay; format: functional, cell-based; settings: Hepacivirus hominis
[31] = Protein binding in rat serum; format: ADME, cell-free; settings: read-out: PB (converted)

Cytochrome P450 3A4, sequence (P08684 whole entry): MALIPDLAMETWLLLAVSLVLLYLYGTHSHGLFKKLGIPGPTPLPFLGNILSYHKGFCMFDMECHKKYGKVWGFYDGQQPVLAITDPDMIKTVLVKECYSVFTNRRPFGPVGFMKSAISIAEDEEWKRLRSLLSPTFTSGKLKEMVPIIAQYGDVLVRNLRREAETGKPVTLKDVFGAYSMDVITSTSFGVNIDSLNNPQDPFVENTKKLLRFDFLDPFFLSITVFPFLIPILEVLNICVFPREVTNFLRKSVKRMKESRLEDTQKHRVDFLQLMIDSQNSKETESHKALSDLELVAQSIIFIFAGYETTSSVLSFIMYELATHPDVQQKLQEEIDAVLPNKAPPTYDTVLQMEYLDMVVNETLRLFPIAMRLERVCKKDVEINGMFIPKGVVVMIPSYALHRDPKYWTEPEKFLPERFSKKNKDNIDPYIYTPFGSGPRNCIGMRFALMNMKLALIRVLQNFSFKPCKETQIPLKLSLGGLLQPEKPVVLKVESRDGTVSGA

With `CNC(=O)c1c(-c2ccc(F)cc2)oc2ccc(-c3cc(C(=O)NC4(c5ncccn5)CC4)ccc3C)c(F)c12` [BMS-929075] the solubility [1] was < 1 µg/mL, the Cmax [2] was 14.7 µM and the EC50 (Hepatitis C virus [3]) was 5 nM. The logD [4] was 5.09, the AUC [5] was 140 µM·h and the “Ratio EC50” value (Hepatitis C virus [6]) was 5.5. The Activity (Hepatitis C virus [7]) was “Active”, the Cmax [8] was 7.5 µM and the Tmax [9] was 4 h. The Papp A→B [10] was > 10 ×10⁻⁶ cm/s, the CC50 [11] was > 50000 nM and the half-life [12] was > 2 h. For the same compound, the Activity (Homo sapiens [13]) was “Non-Toxic”, the fraction unbound [14] was 0.019 and the half-life [15] was > 2 h. The “Ratio EC50” value (Hepatitis C virus [16]) was 5.5, the logD [17] was 5.09 and the EC50 [18] was 18 nM. The Activity (Homo sapiens [19]) was “Non-Toxic”, the Ratio [20] was 10 and the clearance [21] was 1.7 mL/min/kg. For the same compound, the EC50 (Hepatitis C virus [22]) was 115 nM, the Ratio [23] was 10 and the half-life [24] was > 2 h. The bioavailability [25] was 48%, the IC50 (Cytochrome P450 3A4) was > 13000 nM and the EC50 (Hepatitis C virus [26]) was 9 nM. The Tmax [27] was 4 h, the half-life [28] was 4.7 h and the EC50 (Hepatitis C virus [29]) was 481 nM. For the same compound, the Activity (Hepatitis C virus [30]) was “Active” and the fraction unbound [31] was 0.003.
